The record followed here is ChEMBL document CHEMBL4622973, “Discovery of Potent Small-Molecule SIRT6 Activators: Structure-Activity Relationship and Anti-Pancreatic Ductal Adenocarcinoma Activity” (J Med Chem, 2020).

The nature of series [1]: Oral bioavailability in Sprague-Dawley rat at 10 mg/kg after 0.083 to 24 hrs by LC-MS/MS analysis. It is filed as ADME, organism-based. The note with it: in vivo. Summed up: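 Male Sprague-Dawley rats, 6–8 weeks old, received a single dose of 10 mg/kg p.o. or 2 mg/kg i.v. The vehicle was 5% DMSO, 10% Solutol and 85% saline at pH 7. Blood was taken by cardiac puncture at 0.083–24 h (p.o.) or 0.25–24 h (i.v.), and plasma was measured by LC-MS/MS. Values are mean ± SD, n = 3.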

Series [2] relates to MIA PaCa-2. Put plainly: Inhibition of cell migration of human MIAPaCa2 cells at 10 umol/L incubated for 24 hrs by inverted microscopy relative to control. The following applies: MIA PaCa-2, 24 h. It counts as functional. Summed up: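 PDAC cells are grown to a confluent monolayer at 37 °C in 5% CO2. The monolayer is scratched with a 200 μL pipette tip to make a gap of constant width, then washed with PBS. Cells are exposed to a range of compound concentrations. They are imaged by inverted microscope after 24 h. Migrated cells are counted by hand, and inhibition is expressed relative to untreated wells (100%).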

The subject of series [3] is PANC-1. As to the kind of experiment: Antiproliferative activity against human PANC1 cells assessed as reduction in cell viability incubated for 72 hrs by MTT assay. It counts as functional, cell-based. An outline of the steps:
(§1)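 PDAC cells grown in DMEM or RPMI1640 with 10% FBS and penicillin/streptomycin at 37 °C, 5% CO2. Plated in triplicate, then treated with a concentration series for 72 h. Viability read by MTT. IC50 calculated from dose-response curves.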

Series [4] relates to PANC-1. As to the kind of experiment: Antitumor activity against human PANC1 cells xenografted in BALB/c nude mouse assessed as slowing of tumor growth at 100 to 150 mg/kg/day, po for 30 days. It is filed as functional, organism-based. An outline of the steps: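 Female BALB/c nude mice, 6-8 weeks old, injected subcutaneously in the right flank with 5×10^6–1×10^7 PANC-1 cells. At 130-150 mm³, mice randomized into 4 groups (n = 6) and dosed orally once daily for 30 days against vehicle. Tumor volume followed over time. Inhibition rate assessed against control.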
(In general: In xenograft studies the graft and the host belong to different species.)

Series [5] can be described thus: Half life in Sprague-Dawley rat at 10 mg/kg, po after 0.083 to 24 hrs by LC-MS/MS analysis. It is filed as ADME, organism-based. The note with it: in vivo. Summed up: (§2)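 Male Sprague-Dawley rats, 6-8 weeks old. Dosing solution of 10 (PO) or 2 (IV) mg/mL in 5% DMSO, 10% Solutol and 85% saline, pH 7. Blood taken by cardiac puncture at 0.083–24 h (PO) or 0.25–24 h (IV). Plasma levels measured by LC-MS/MS. Values are mean ± SD, n = 3.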

The test system of series [6] is BXPC-3. As to the kind of experiment: Antiproliferative activity against human BxPC3 cells assessed as reduction in cell viability incubated for 72 hrs by MTT assay. It is filed as functional, cell-based. Summed up:
as §1

The target in series [7] is T1, NAD-dependent protein deacylase sirtuin-6 (Homo sapiens, UniProt Q8N6T7). Put plainly: Activation of N-terminal his-tagged human SIRT6 expressed in Escherichia coli M15 [pREP4] assessed as increase in peptide demyristoylation incubated for 120 mins using Ac-EALPKK(Myr)-AMC substrate by FDL assay relative to control. An outline of the steps:
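Demyristoylation: 1 µM recombinant SIRT6 preincubated with compound for 20 min at 37 °C in 50 mM Tris-HCl pH 8.0, BSA 1 mg/mL, 1 mM DTT, with 10 µM Ac-EALPKK(Myr)-AMC. Fluorescence read. Mean ± s.d., triplicate wells, three independent experiments.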

Series [8] has as its system ASPC1. Put plainly: Inhibition of colony formation in human AsPC1 cells incubated for 9 to 18 days by crystal violet staining based assay. It is filed as functional, cell-based. An outline of the steps:
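Cells are seeded per well at the line-specific density: BXPC-3 750, PANC-1 500, AsPC-1 2200, MIAPaCa-2 500. Compound at several concentrations is added after 24 h. Incubation runs 9–18 days (BXPC-3 18 days, PANC-1 14 days). Cells are then fixed with 4% paraformaldehyde and stained with crystal violet, and colonies of more than 50 cells are counted.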

Series [9] addresses T1, NAD-dependent protein deacylase sirtuin-6. Put plainly: […] in human BxPC3 cells assessed as reduction in H3K56ac levels incubated for 72 hrs by Western blot analysis. It is filed as cell-based. The note with it: BXPC-3. An outline of the steps:
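Cells incubated 72 h with various compound concentrations; whole-cell RIPA lysates with protease inhibitors, BCA-normalised, separated on 12% SDS-PAGE, transferred to PVDF, blocked in 5% milk or BSA. Probed 10 h at 4 °C with antibodies to SIRT6, acetyl-H3K9/K18/K56, total H3, Lin28b, Myc, IGF2BP3, β-actin; HRP secondary, chemiluminescent detection.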
For orientation: Immunoblotting shows a protein as a band on a membrane.

The target in series [10] is Histone deacetylase 9 (Homo sapiens, UniProt Q9UKV0). Put plainly: Inhibition of HDAC9 (unknown origin) by FDL assay. Summed up: (§3)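 Selectivity testing by FDL assay at concentrations up to 200 µM. SIRT1-2 assays run by an outside contract provider. Values reported as IC50.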
Sequence of Histone deacetylase 9 (Q9UKV0 whole entry): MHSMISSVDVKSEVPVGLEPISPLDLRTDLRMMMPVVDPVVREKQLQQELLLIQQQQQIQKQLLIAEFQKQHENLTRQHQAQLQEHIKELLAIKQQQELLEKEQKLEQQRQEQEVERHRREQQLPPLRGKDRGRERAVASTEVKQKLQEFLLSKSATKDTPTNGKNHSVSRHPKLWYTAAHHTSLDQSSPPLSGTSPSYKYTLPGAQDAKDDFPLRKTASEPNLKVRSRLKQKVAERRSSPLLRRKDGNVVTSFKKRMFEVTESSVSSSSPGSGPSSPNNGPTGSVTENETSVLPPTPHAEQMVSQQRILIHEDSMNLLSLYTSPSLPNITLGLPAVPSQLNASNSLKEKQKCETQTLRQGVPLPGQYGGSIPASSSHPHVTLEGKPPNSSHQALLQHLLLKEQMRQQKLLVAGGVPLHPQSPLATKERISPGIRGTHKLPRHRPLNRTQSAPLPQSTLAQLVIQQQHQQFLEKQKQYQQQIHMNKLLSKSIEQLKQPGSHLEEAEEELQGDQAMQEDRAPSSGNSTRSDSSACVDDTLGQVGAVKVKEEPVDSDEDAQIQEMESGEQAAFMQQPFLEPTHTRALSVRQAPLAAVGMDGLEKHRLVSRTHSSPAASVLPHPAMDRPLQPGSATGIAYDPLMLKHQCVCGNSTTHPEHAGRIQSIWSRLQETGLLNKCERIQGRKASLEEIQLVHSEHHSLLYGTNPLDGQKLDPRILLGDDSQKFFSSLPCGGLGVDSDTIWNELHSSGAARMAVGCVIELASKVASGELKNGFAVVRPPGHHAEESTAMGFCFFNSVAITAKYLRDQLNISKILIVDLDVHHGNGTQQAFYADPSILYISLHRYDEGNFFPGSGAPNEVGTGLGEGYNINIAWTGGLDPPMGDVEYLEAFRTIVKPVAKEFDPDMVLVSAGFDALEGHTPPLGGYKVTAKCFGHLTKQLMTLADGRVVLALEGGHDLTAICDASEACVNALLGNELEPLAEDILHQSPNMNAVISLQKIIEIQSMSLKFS
The nature of series [11]: Cmax in Sprague-Dawley rat at 10 mg/kg, po after 0.083 to 24 hrs by LC-MS/MS analysis. It is filed as ADME, organism-based. The arrangement: dose 10 mg/kg, route oral. The note with it: in vivo. Summed up: as §2
Series [12] deals with Histone deacetylase 5 (Homo sapiens, UniProt Q9UQL6). As to the kind of experiment: Inhibition of HDAC5 (unknown origin) by FDL assay. An outline of the steps: as §3
Sequence of Histone deacetylase 5 (Q9UQL6 whole entry): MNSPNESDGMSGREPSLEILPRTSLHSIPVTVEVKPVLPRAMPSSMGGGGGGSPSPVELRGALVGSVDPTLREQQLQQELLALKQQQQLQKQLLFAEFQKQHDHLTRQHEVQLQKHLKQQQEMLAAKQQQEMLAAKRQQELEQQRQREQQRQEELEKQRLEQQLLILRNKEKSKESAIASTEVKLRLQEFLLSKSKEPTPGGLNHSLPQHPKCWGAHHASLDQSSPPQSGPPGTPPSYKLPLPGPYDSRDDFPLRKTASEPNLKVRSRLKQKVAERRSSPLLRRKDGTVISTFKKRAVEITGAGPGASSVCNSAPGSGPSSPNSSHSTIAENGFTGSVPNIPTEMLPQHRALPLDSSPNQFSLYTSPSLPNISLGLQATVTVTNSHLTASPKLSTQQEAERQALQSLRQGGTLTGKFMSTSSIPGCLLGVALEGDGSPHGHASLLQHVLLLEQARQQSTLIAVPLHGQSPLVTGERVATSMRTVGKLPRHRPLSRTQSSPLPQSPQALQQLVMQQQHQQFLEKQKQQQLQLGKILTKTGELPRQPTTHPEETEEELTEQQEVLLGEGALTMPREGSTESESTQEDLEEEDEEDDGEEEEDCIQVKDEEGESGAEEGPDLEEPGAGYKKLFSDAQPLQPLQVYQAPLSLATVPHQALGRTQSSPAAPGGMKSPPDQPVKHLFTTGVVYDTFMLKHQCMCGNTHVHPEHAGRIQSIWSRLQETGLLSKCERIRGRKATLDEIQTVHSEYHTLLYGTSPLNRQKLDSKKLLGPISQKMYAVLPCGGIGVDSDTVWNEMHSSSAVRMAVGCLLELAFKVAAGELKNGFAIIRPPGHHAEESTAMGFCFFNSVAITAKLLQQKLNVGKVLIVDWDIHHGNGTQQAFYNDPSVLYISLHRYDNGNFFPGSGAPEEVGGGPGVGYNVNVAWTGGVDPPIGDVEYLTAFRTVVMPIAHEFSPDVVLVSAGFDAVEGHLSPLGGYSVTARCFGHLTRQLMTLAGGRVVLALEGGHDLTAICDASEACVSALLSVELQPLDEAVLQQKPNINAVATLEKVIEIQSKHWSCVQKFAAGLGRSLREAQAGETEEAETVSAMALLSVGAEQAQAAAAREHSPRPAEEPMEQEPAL
In series [13] the target is T1, NAD-dependent protein deacylase sirtuin-6. Put plainly: Activation of N-terminal his-tagged human SIRT6 expressed in Escherichia coli M15 [pREP4] assessed as increase in deacetylation activity incubated for 2 hrs using Ac-RYQK(Myr)-AMC substrate by FDL assay relative to control.
Series [14] deals with Histone deacetylase 8 (Homo sapiens, UniProt Q9BY41). As to the kind of experiment: Inhibition of HDAC8 (unknown origin) by FDL assay. Summed up:
as §3

Series [15] deals with T1, NAD-dependent protein deacylase sirtuin-6. Put plainly: Activation of N-terminal his-tagged human SIRT6 expressed in Escherichia coli M15 [pREP4] assessed as increase in deacetylation activity incubated for 2 hrs using Ac-RYQK(Ac)-AMC substrate by HPLC analysis.
In series [16] the test system is ASPC1. Put plainly: Antiproliferative activity against human AsPC1 cells assessed as reduction in cell viability incubated for 72 hrs by MTT assay. It counts as functional, cell-based. Summed up: as §1
Series [17] deals with PANC-1. Put plainly: Induction of apoptosis in human PANC1 cells incubated for 48 hrs by propidium iodide and Annexin V-FITC staining based flow cytometry. It is filed as functional, cell-based. An outline of the steps: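 PANC-1 and BXPC-3 cells seeded in 6-well plates and treated with a concentration series for 48 h. Stained with Annexin V-FITC and propidium iodide for 10 min in the dark. Annexin V+ populations measured by flow cytometry.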

Series [18] in a line: Toxicity in BALB/c nude mouse xenografted with human PANC1 cells assessed as induction of body weight loss at 100 to 150 mg/kg/day, po for 30 days. It is filed as organism-based, PANC-1. The following applies: in vivo, 720 h. An outline of the steps: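 Female BALB/c nude mice, 6–8 weeks old, received 5×10⁶–1×10⁷ PANC-1 cells subcutaneously in the right flank. Once tumors reached 130–150 mm³, mice were randomized (n = 6) to vehicle or 100 or 150 mg/kg/d given orally for 30 days. Body weight and toxicity were monitored against the vehicle group.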

Series [19] concerns the target NAD-dependent protein deacetylase sirtuin-1 (Homo sapiens, UniProt Q96EB6). Put plainly: Inhibition of SIRT1 (unknown origin) by FDL assay. Summed up: as §3

Active and inactive are the calls of the source. The rule behind the calls is not given here.

T1 sequence (Q8N6T7 whole entry): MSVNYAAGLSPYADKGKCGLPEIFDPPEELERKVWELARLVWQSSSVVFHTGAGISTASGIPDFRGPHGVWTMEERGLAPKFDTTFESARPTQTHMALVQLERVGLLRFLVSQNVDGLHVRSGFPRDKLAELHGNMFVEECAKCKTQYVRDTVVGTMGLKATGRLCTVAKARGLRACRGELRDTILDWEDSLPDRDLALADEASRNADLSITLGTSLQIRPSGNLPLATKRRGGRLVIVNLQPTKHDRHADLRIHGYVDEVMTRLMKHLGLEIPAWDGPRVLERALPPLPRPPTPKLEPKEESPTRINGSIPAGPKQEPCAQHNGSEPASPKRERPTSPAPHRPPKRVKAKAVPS
Sequence of Histone deacetylase 8 (Q9BY41 whole entry): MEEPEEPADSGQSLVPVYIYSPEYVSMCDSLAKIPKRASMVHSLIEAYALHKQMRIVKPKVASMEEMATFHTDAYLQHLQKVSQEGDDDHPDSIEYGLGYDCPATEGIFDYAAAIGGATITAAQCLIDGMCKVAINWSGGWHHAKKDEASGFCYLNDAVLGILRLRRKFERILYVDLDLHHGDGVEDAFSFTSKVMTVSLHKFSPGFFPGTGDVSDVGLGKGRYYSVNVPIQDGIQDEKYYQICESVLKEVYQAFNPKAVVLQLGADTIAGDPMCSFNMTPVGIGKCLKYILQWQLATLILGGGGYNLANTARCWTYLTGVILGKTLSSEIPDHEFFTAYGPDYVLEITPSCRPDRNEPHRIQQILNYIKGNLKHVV
Sequence of NAD-dependent protein deacetylase sirtuin-1 (Q96EB6 whole entry): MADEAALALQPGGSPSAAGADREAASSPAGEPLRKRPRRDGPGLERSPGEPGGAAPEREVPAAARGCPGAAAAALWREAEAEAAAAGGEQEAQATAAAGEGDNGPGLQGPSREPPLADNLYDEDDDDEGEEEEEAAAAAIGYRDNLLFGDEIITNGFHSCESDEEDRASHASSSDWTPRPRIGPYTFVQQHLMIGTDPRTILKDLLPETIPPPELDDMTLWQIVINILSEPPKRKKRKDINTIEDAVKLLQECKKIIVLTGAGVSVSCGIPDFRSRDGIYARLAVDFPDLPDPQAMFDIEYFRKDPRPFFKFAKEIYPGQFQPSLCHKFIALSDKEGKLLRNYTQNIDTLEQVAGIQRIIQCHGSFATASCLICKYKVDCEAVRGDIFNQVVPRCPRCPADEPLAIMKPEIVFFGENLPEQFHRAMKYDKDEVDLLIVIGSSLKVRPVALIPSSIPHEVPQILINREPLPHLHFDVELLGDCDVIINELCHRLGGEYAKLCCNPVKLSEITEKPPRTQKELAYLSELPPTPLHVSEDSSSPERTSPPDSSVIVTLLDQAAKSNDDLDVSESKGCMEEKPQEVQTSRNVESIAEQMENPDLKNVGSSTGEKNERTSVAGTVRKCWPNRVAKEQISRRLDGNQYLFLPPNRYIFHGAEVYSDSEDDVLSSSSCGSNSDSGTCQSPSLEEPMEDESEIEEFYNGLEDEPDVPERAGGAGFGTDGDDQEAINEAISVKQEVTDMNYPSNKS

`O=C(NC(c1ccccc1)c1ccccc1)c1cc(-c2cc3ccccc3o2)nc2ccccc12` had a bioavailability in [1] of 4.24%. In series [2], this compound registered an inhibition at 10 µM of 57.2%. Further, the Activity result in series [3] was “Dose-dependent effect”; in series [4], “Dose-dependent effect”; in series [6], “Dose-dependent effect”; in [16], “Dose-dependent effect”; in series [17], “Dose-dependent effect”; in series [18] it was “Non-Toxic”. The IC50 was 4.13 µM in series [3] (PANC-1, 72 h); 8.27 µM in series [6] (BXPC-3, 72 h); > 200 µM in series [10]; > 200 µM in series [12]; > 200 µM in [14]; 9.66 µM in [16] (ASPC1, 72 h). In series [19], this compound gave an IC50 of 171 µM. In series [5], this compound gave a half-life of 7.52 h. Besides, the results for the EC1.5 in series [7] and in [13] were 0.58 to 0.72 µM and 0.49 µM, respectively. Besides, the values for the half-maximal effective concentration (EC50) in series [7] and in series [13] were 8.91 µM and 5.49 µM, respectively. Further, the inhibition entry in series [8] and in series [9] was “Dose-dependent effect” in each case. In [11], this compound displayed a Cmax of 98.5 ng/mL. For the same compound, the result in series [15] was Active.

What is called bioavailability is dose-corrected exposure relative to a reference, in per cent. Broadly, the inhibition is the change of the read-out against control, counted positive when it falls. The term IC50 denotes the midpoint of a concentration-inhibition curve. As usually defined, the half-life is how long it takes for the measured level to halve. High values mean slow decline, low ones rapid decline. By EC50 is commonly meant the concentration giving half of the maximal effect. The term Cmax denotes the maximum level reached in the sampled fluid or tissue.
